According to publication PMC7445463 (Diabetologia, 2020):
Ends that are not written are not given here.

Experiments:
[1] = tested on: patients with type 2 diabetes; assay: Network meta-analysis of antidiabetic medications on blood pressure; parameters: species or system human; conditions: network meta-analysis
[2] = 48-week tofogliflozin vs glimepiride trial in T2D with NAFLD; assay type: in vivo, human; conditions: after 48 weeks; for AST: baseline 55.4 ± 41.8 / 49.7 ± 46.8; for ALT: baseline 72.2 ± 60.5 / 76.4 ± 77.8; for body weight: baseline 78.7 ± 17.7 / 81.3 ± 19.2; for HbA1c: baseline tofogliflozin 8.0 ± 0.5, glimepiride 8.4 ± 0.9
[3] = tested on: mouse hypothalamic (mHypoA) and human (SH-SY5Y) neuronal cells; assay: Resistin overexposure of neuronal cells; assay type: cell-based
SD rat islets = assay: Perifusion of rat islets, GSIS; assay type: cell-based
[4] = Nasal vs injectable glucagon, insulin-induced hypoglycaemia; assay type: in vivo, human
[5] = Insulin icodec vs IGlar U100 26-week phase 2 trial; assay type: in vivo, human
How it was run: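 Randomized, double-blind, double-dummy, treat-to-target phase 2 trial lasting 26 weeks. Participants were insulin-naïve adults with T2D and HbA1c 7.0-9.5% on metformin ± DPP4i, randomized 1:1 (n=247). Starting doses were 70 U once weekly or 10 U once daily, titrated weekly to a pre-breakfast SMBG target of 3.9-6.0 mmol/L. The primary endpoint was HbA1c change from baseline to week 26; FPG and mean weekly dose over the last two weeks were secondary.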

[6] = EXSCEL post-hoc analysis, eGFR slope and UACR; assay type: in vivo, human
[7] = resistin overexposure, neuronal cells

CCOc1ccc(Cc2cc([C@@H]3O[C@H](CO)[C@@H](O)[C@H](O)[C@H]3O)ccc2Cl)cc1 [dapagliflozin]
increase in hepatic lipid content (HCL) (CON-D and T2DM-D, non-significant): 20%
decrease in hepatic glycogen (T2DM-D, T2DM-P -6±0.02): -10±0.02%
glycogenolysis (both groups): no impact
EGP higher following administration (single dose 10mg): 25%
diastolic blood pressure, mean difference versus placebo [1]: -1.48 mmHg

CCC1=C(C)CN(C(=O)NCCc2ccc(S(=O)(=O)NC(=O)N[C@H]3CC[C@H](C)CC3)cc2)C1=O [glimepiride]
AST [2]: 52.3 ± 37.6 IU/L
ALT [2]: 78.9 ± 68.7 IU/L
body weight [2]: 81.9 ± 21.1 kg
HbA1c [2]: 7.5 ± 0.6%

CCCCCCC(=O)CCCCCC/C=C/C[C@@H](O)[C@H](O)[C@@](N)(CO)C(=O)O [myriocin]
resistin-dependent neuronal inflammation and IR ([3]; pharmacological inhibition): prevents

CCc1ccc(Cc2ccc3c(c2)[C@]2(OC3)O[C@H](CO)[C@@H](O)[C@H](O)[C@H]2O)cc1 [tofogliflozin]
stage score ([2]; baseline 1.6 ± 1.1): 1.1 ± 1.3
grade score ([2]; baseline 1.7 ± 0.9): 0.9 ± 0.8
AST [2]: 27.2 ± 22.4 IU/L
ALT [2]: 33.1 ± 31.5 IU/L
body weight [2]: 73.3 ± 18.3 kg
HbA1c [2]: 6.9 ± 1.2%
steatosis score ([2]; tofogliflozin baseline 2.0 ± 0.7): 1.2 ± 0.4

GIP(3-30)
insulin secretion in response to glucose alone (SD rat islets; receptor antagonists): not reduced

glucagon [injectable glucagon]
geometric least square mean maximal blood glucose (BGMAX) ([4]; in vivo): 11.4 mmol/L
headache ([4]; in vivo): 5.8%
mean time to treatment success ([4]; in vivo): 10.4 min
nausea ([4]; in vivo): 28.8%
vomiting ([4]; in vivo): 11.5%
patients achieving treatment success ([4]; within 15 minutes, T1D or T2D): 97.0%

glucagon-like peptide-1 (HAEGTFTSDVSSYLEGQAAKEFIAWLVKGR; ends and bridges not checked; UniProt P01275 98-127, looked up) [GLP-1]
potentiation of GSIS at low concentrations (SD rat islets; 10-100 pM): no such effect

insulin glargine U100 [IGlar U100]
estimated mean HbA1c at week 26 ([5]; baseline 8.1 icodec, 8.0 IGlar U100): 6.9%
estimated mean FPG at week 26 ([5]; in vivo): 7.05 mmol/L
estimated mean weekly insulin dose, last two weeks ([5]; in vivo): 284 U/week
level 2 and 3 hypoglycaemia ([5]; on-treatment period): 46 events per 100 patient years of exposure
estimated mean change in HbA1c from baseline ([5]; week 26): -1.15 %-points

once-weekly exenatide [EQW]
reduction of UACR vs placebo ([6]; baseline UACR>30 mg/g): 28.2%
reduction of UACR vs placebo ([6]; baseline UACR>100 mg): 22.5%
eGFR slope vs placebo ([6]; baseline UACR>100mg/g, 95% CI 0.24-1.34): +0.79 mL/min/1.73m2/year
reduction of UACR vs placebo ([6]; baseline UACR>200 mg): 34.5%
eGFR slope vs placebo ([6]; baseline UACR>200mg/g, 95% CI 0.57-2.06): +1.32 mL/min/1.73m2/year

B1: resistin: "circulating factors originated from adipose tissue and immune cells"; "a key mediator linking obesity to IR" (protein, UniProt Q9HD89 19-108, looked up)
Resistin: KTLCSMEEAINERIQEVAGSLIFRAISSIGLECQSVTSRGDLATCPRGFAVTGCTCGSACGSWDVRAETTCHCQCAGMDWTGARCCRVQP
increased expression of IL6 [3, 7]: 89.93%
inhibition of insulin-dependent phosphorylation of Akt [3, 7]: 40.6%
